Data published in ChEMBL document CHEMBL1155010, “Synthesis and biological evaluation of substituted [18F]imidazo[1,2-a]pyridines and [18F]pyrazolo[1,5-a]pyrimidines for the study of the peripheral benzodiazepine receptor using positron emission tomography” (J Med Chem, 2008).

Columns and labels:
[1] = Lipophilicity, log p at pH 7.5; type: physicochemical; settings: buffer
In short: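 RP-HPLC on a C18 column with methanol/0.1 M phosphate buffer pH 7.5 (60/40) at 1 mL/min. Samples were dissolved in methanol. log P7.5 was estimated by comparing retention time with that of reference compounds of known log P.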

[2] = Displacement of [3H]flumazenil from central benzodiazepine receptor in rat brain cortex membrane; type: cell membranes
In short: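 Rat brain cortex membranes (100-150 µg protein) were incubated in triplicate at 25 °C for 45 min with [3H]flumazenil (2 nM) and 7 ligand concentrations (10^-10 to 10^-5 M). Nonspecific binding was set with flumazenil 20 µM. Assays were filtered, washed with ice-cold Tris/HCl pH 7.4 and counted. Ki was derived from IC50 by Cheng-Prusoff.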

Kidney [3] = assay: Biodistribution in Sprague-Dawley rat kidney assessed per gram of tissue at 1 MBq, iv after 0.25 hrs; type: ADME, organism-based; settings: in vivo
In short: (§1)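 Male SD rats aged 8-10 weeks got 1 MBq [18F]tracer by tail vein in 0.1 mL. Groups of n = 4 were killed (CO2, then cervical fracture) at 0.25, 0.5, 1 and 4 h. Organs were weighed and gamma counted against a diluted standard of the injectate. Results are %ID per gram wet tissue, mean with standard deviation.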

Kidney [4] = assay: Biodistribution in Sprague-Dawley rat kidney assessed per gram of tissue at 1 MBq, iv after 0.5 hrs; type: ADME, organism-based; settings: in vivo; in short: as §1
Kidney [5] = assay: Biodistribution in Sprague-Dawley rat kidney assessed per gram of tissue at 1 MBq, iv after 1 hr; type: ADME, organism-based; settings: in vivo; in short: as §1
Kidney [6] = assay: Biodistribution in Sprague-Dawley rat kidney assessed per gram of tissue at 1 MBq, iv after 4 hrs; type: ADME, organism-based; settings: in vivo; in short: as §1
Heart [7] = assay: Biodistribution in Sprague-Dawley rat heart assessed per gram of tissue at 1 MBq, iv after 0.25 hrs; type: ADME, organism-based; settings: in vivo; in short: as §1
Heart [8] = assay: Biodistribution in Sprague-Dawley rat heart assessed per gram of tissue at 1 MBq, iv after 0.5 hrs; type: ADME, organism-based; settings: in vivo; in short: as §1
Heart [9] = assay: Biodistribution in Sprague-Dawley rat heart assessed per gram of tissue at 1 MBq, iv after 1 hr; type: ADME, organism-based; settings: in vivo; in short: as §1
Heart [10] = assay: Biodistribution in Sprague-Dawley rat heart assessed per gram of tissue at 1 MBq, iv after 4 hrs; type: ADME, organism-based; settings: in vivo; in short: as §1
Lung [11] = assay: Biodistribution in Sprague-Dawley rat lungs assessed per gram of tissue at 1 MBq, iv after 0.25 hrs; type: ADME, organism-based; settings: in vivo; in short: as §1
Lung [12] = assay: Biodistribution in Sprague-Dawley rat lungs assessed per gram of tissue at 1 MBq, iv after 0.5 hrs; type: ADME, organism-based; settings: in vivo; in short: as §1
Lung [13] = assay: Biodistribution in Sprague-Dawley rat lungs assessed per gram of tissue at 1 MBq, iv after 1 hr; type: ADME, organism-based; settings: in vivo; in short: as §1
Lung [14] = assay: Biodistribution in Sprague-Dawley rat lungs assessed per gram of tissue at 1 MBq, iv after 4 hrs; type: ADME, organism-based; settings: in vivo; in short: as §1
Spleen [15] = assay: Biodistribution in Sprague-Dawley rat spleen assessed per gram of tissue at 1 MBq, iv after 0.25 hrs; type: ADME, organism-based; settings: in vivo; in short: as §1
Spleen [16] = assay: Biodistribution in Sprague-Dawley rat spleen assessed per gram of tissue at 1 MBq, iv after 0.5 hrs; type: ADME, organism-based; settings: in vivo; in short: as §1
Spleen [17] = assay: Biodistribution in Sprague-Dawley rat spleen assessed per gram of tissue at 1 MBq, iv after 1 hr; type: ADME, organism-based; settings: in vivo; in short: as §1
Spleen [18] = assay: Biodistribution in Sprague-Dawley rat spleen assessed per gram of tissue at 1 MBq, iv after 4 hrs; type: ADME, organism-based; settings: in vivo; in short: as §1
Liver [19] = assay: Biodistribution in Sprague-Dawley rat liver assessed per gram of tissue at 1 MBq, iv after 0.25 hrs; type: ADME, organism-based; settings: in vivo; in short: as §1
Liver [20] = assay: Biodistribution in Sprague-Dawley rat liver assessed per gram of tissue at 1 MBq, iv after 0.5 hrs; type: ADME, organism-based; settings: in vivo; in short: as §1
Liver [21] = assay: Biodistribution in Sprague-Dawley rat liver assessed per gram of tissue at 1 MBq, iv after 1 hr; type: ADME, organism-based; settings: in vivo; in short: as §1
Liver [22] = assay: Biodistribution in Sprague-Dawley rat liver assessed per gram of tissue at 1 MBq, iv after 4 hrs; type: ADME, organism-based; settings: in vivo; in short: as §1
Adrenal [23] = assay: Biodistribution in Sprague-Dawley rat adrenals assessed per gram of tissue at 1 MBq, iv after 0.25 hrs; type: ADME, organism-based, Adrenal tissue; settings: in vivo; in short: as §1
Adrenal [24] = assay: Biodistribution in Sprague-Dawley rat adrenals assessed per gram of tissue at 1 MBq, iv after 0.5 hrs; type: ADME, organism-based, Adrenal tissue; settings: in vivo; in short: as §1
Adrenal [25] = assay: Biodistribution in Sprague-Dawley rat adrenals assessed per gram of tissue at 1 MBq, iv after 1 hr; type: ADME, organism-based, Adrenal tissue; settings: in vivo; in short: as §1
Adrenal [26] = assay: Biodistribution in Sprague-Dawley rat adrenals assessed per gram of tissue at 1 MBq, iv after 4 hrs; type: ADME, organism-based, Adrenal tissue; settings: in vivo; in short: as §1
[27] = Biodistribution in Sprague-Dawley rat testis assessed per gram of tissue at 1 MBq, iv after 0.25 hrs; type: ADME, organism-based; settings: in vivo; in short: as §1
[28] = Biodistribution in Sprague-Dawley rat testis assessed per gram of tissue at 1 MBq, iv after 0.5 hrs; type: ADME, organism-based; settings: in vivo; in short: as §1
[29] = Biodistribution in Sprague-Dawley rat testis assessed per gram of tissue at 1 MBq, iv after 1 hr; type: ADME, organism-based; settings: in vivo; in short: as §1
[30] = Biodistribution in Sprague-Dawley rat testis assessed per gram of tissue at 1 MBq, iv after 4 hrs; type: ADME, organism-based; settings: in vivo; in short: as §1
[31] = Ratio of drug level in olfactory bulb to blood in Sprague-Dawley rat at 1 MBq, iv; type: ADME
In short: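 Same rat biodistribution as above: 1 MBq iv by tail vein, n = 4 per time point, 0.25-4 h, gamma counting as %ID/g. Ratio is the olfactory bulb radioactivity concentration divided by the blood concentration at each time.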

Femur [32] = assay: Biodistribution in Sprague-Dawley rat femur at 1 MBq, iv after 0.25 hrs; type: ADME, organism-based; settings: in vivo; in short: as §1
Femur [33] = assay: Biodistribution in Sprague-Dawley rat femur at 1 MBq, iv after 4 hrs; type: ADME, organism-based; settings: in vivo; in short: as §1
[34] = Metabolic stability in Sprague-Dawley rat plasma assessed as drug remaining at 30 MBq after 4 hrs by Radio-HPLC analysis; type: ADME, cell-free; settings: read-out: Stability
In short: (§2)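 Rats received 30 MBq tracer and were sampled at 0.25, 0.5, 1 and 4 h. Plasma was diluted with water containing unlabeled carrier and KF and injected directly. Frontal cortex or olfactory bulb was sonicated in acetonitrile/water 1:1 with carrier and KF, centrifuged, and the supernatant diluted. Radio-HPLC used a precolumn switched to C18 with a CH3CN/0.05 M sodium acetate pH 5.5 gradient. Result is % parent remaining.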

[35] = Metabolic stability in Sprague-Dawley rat frontal cortex assessed as drug remaining at 30 MBq after 0.25 hrs by Radio-HPLC analysis; type: ADME, tissue-based; settings: read-out: Stability; in short: as §2
[36] = Metabolic stability in Sprague-Dawley rat frontal cortex assessed as drug remaining at 30 MBq after 4 hrs by Radio-HPLC analysis; type: ADME, tissue-based; settings: read-out: Stability; in short: as §2
[37] = Metabolic stability in Sprague-Dawley rat olfactory bulb assessed as drug remaining at 30 MBq after 0.25 hrs by Radio-HPLC analysis; type: ADME, tissue-based; settings: read-out: Stability; in short: as §2
[38] = Metabolic stability in Sprague-Dawley rat olfactory bulb assessed as drug remaining at 30 MBq after 4 hrs by Radio-HPLC analysis; type: ADME, tissue-based; settings: read-out: Stability; in short: as §2
Blood [39] = assay: Biodistribution in Sprague-Dawley rat blood at 1 MBq, iv after 1 hr; type: ADME, organism-based; settings: in vivo
In short: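 Male SD rats, 8-10 weeks old, given 1 MBq [18F]radiotracer by tail-vein injection in 0.1 mL. Groups of 4 killed (CO2, then cervical fracture) at 0.25, 0.5, 1 and 4 h post-injection. Tissues weighed and gamma-counted against a diluted standard of the injected solution. Activity expressed as %ID per gram wet tissue.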

Blood [40] = assay: Biodistribution in Sprague-Dawley rat blood at 1 MBq, iv after 0.25 hrs; type: ADME, organism-based; settings: in vivo; in short: as §1
Blood [41] = assay: Biodistribution in Sprague-Dawley rat blood at 1 MBq, iv after 4 hrs; type: ADME, organism-based; settings: in vivo; in short: as §1
[42] = Metabolic stability in Sprague-Dawley rat plasma assessed as drug remaining at 30 MBq after 0.25 hrs by Radio-HPLC analysis; type: ADME, cell-free; settings: read-out: Stability; in short: as §2

Row | Structure (SMILES) | Drug uptake (Kidney [3]) [%ID] | Drug uptake (Kidney [4]) [%ID] | Drug uptake (Kidney [5]) [%ID] | Drug uptake (Kidney [6]) [%ID] | Drug uptake (Heart [7]) [%ID] | Drug uptake (Heart [8]) [%ID] | Drug uptake (Heart [9]) [%ID] | Drug uptake (Heart [10]) [%ID] | Drug uptake (Lung [11]) [%ID] | Drug uptake (Lung [12]) [%ID] | Drug uptake (Lung [13]) [%ID] | Drug uptake (Lung [14]) [%ID] | Drug uptake (Spleen [15]) [%ID] | Drug uptake (Spleen [16]) [%ID] | Drug uptake (Spleen [17]) [%ID] | Drug uptake (Spleen [18]) [%ID] | Drug uptake (Liver [19]) [%ID] | Drug uptake (Liver [20]) [%ID] | Drug uptake (Liver [21]) [%ID] | Drug uptake (Liver [22]) [%ID] | other results
1 | CCN(CC)C(=O)Cc1c(-c2ccc(OCCF)cc2)nn2c(C)cc(C)nc12 [DPA-714] | – | – | – | – | – | – | – | – | – | – | – | – | – | – | – | – | – | – | – | – | logD [1]: 2.5; Ki [2]: > 5 µM
2 | CCN(CC)C(=O)Cc1c(-c2ccc(OCC[18F])cc2)nc2ccc(Cl)cn12 | 3.3 | 3.2 | 2.7 | 1.3 | 4.3 | 4.4 | 4.6 | 2.8 | 14.3 | 12.1 | 11.6 | 8.1 | 4.5 | 3.9 | 3.4 | 1.9 | 0.63 | 0.52 | 0.35 | 0.29 | Drug uptake (Adrenal [23]): 6.7 %ID; Drug uptake (Adrenal [24]): 7.9 %ID; Drug uptake (Adrenal [25]): 7.3 %ID; Drug uptake (Adrenal [26]): 7.1 %ID; Drug uptake [27]: 0.17 %ID; Drug uptake [28]: 0.23 %ID; Drug uptake [29]: 0.31 %ID; Drug uptake [30]: 0.42 %ID; Kp [31]: 2; Drug uptake (Femur [32]): 0.4 % ID/g; Drug uptake (Femur [33]): 0.7 % ID/g; remaining at 4 h [34]: < 1%; remaining at 0.25 h [35]: 55%; remaining at 4 h [36]: 10%; remaining at 0.25 h [37]: 80%; remaining at 4 h [38]: 40%
3 | CCN(CC)C(=O)Cc1c(-c2ccc(OCCC[18F])cc2)nn2c(C)cc(C)nc12 | 5.5 | 4.9 | 4.7 | 3.2 | 9 | 9 | 8.7 | 5.8 | 20 | 12.4 | 7.1 | 3.3 | 5.5 | 5.5 | 5.1 | 3.6 | 1.08 | 0.98 | 0.69 | 0.38 | Drug uptake (Adrenal [23]): 8 %ID; Drug uptake (Adrenal [24]): 7.9 %ID; Drug uptake (Adrenal [25]): 11 %ID; Drug uptake (Adrenal [26]): 12.2 %ID; Drug uptake [27]: 0.27 %ID; Drug uptake [28]: 0.28 %ID; Drug uptake [29]: 0.32 %ID; Drug uptake [30]: 0.43 %ID; Drug uptake (Blood [39]): 0.1 % ID/g; Drug uptake (Blood [40]): 0.3 % ID/g; Drug uptake (Blood [41]): 0.1 % ID/g; Drug uptake (Femur [32]): 0.6 % ID/g; Drug uptake (Femur [33]): 2.2 % ID/g; remaining at 0.25 h [42]: 10%; remaining at 0.25 h [35]: 55%; remaining at 4 h [36]: 30%
